Published values of several laboratories.
Lines come from different studies, so protocols differ.
SCN1A: Sodium channel protein type 1 subunit alpha (SCN1A, Homo sapiens, UniProt P35498)
CDK5 with p35: Cyclin-dependent kinase 5, with p35 (CDK5, Homo sapiens, UniProt Q00535)

With `C[C@H]1O[C@H](O[C@H]2[C@H](O)[C@@H](O)[C@@H](O[C@H]3[C@H](O)[C@@H](O)C(O)O[C@@H]3CO)O[C@@H]2CO)[C@H](O)[C@@H](O)[C@@H]1N[C@H]1C=C(CO)[C@@H](O)[C@H](O)[C@H]1O` (stereo partly shown) the inhibition was 91.2% (Alpha-glucosidase MAL12 (MAL12, Saccharomyces cerevisiae S288c, UniProt P53341); enzyme activity; inhibitor; absorbance; 2000 µg/mL).
`Nc1c(Br)cc(Br)cc1CN[C@H]1CC[C@H](O)CC1` gave an inhibition of 33.3% (SCN1A; ion current; inhibitor; patch clamp; 10 µM).
`CNc1ncc2c(/C=C/C(=O)N3CCC(OC)CC3)nn(Cc3cccc(C(F)(F)F)c3)c2n1` has a remaining activity of 89% (CDK5 with p35; enzyme activity; inhibitor; radiometric; 1 µM).
The remaining binding of `Cc1cc([C@@H](C)Nc2ccccc2C(=O)O)c2nc(N3CCC(F)(F)CC3)c(C#N)c(=O)n2c1` is reported as 97% (High affinity nerve growth factor receptor (NTRK1, Homo sapiens, UniProt P04629); binding; competition with immobilised ligand; 10 µM).
For `C[C@@H]1CC2=C(CN1Cc1cccc(C#N)c1)C(=O)N(Cc1ccc(Br)cc1)C1=NCCN12`, the ΔTm was 17.7 °C (ATP-dependent Clp protease proteolytic subunit, mitochondrial (CLPP, Homo sapiens, UniProt Q16740); thermal stability; DSF; 670 µM).
`CC(=O)c1c(C)c2cnc(Nc3ccc(N4CCNCC4)cn3)nc2n(C2CCCC2)c1=O` gave an activity vs control of 103% (CDK5 with p35; enzyme activity; inhibitor; ADP detection; 1 µM).
With `CCCN1C[C@H](CSC)C[C@@H]2c3cccc4[nH]cc(c34)C[C@H]21` the inhibition was 89.1% (SCN1A; ion current; inhibitor; patch clamp; 30 µM).
For `COc1cc(-c2cncc3c2CN(C)Cc2cc(N4CCNCC4)ccc2-3)cc(OC)c1OC`, the remaining activity was 109% (Cyclin-dependent kinase 5, with p25 (CDK5, Homo sapiens, UniProt Q00535); enzyme activity; inhibitor; 1 µM).
With `Cn1c(=O)c2[nH]cnc2n(C)c1=O` the inhibition was 0.195% (SCN1A; ion current; inhibitor; patch clamp; 3 µM).
With `C=CC(=O)N1CCC(COCC(=O)N2CCN(c3nc(-c4cnc(N)nc4C(F)F)nc(N4CCOC[C@@H]4C)n3)CC2)CC1` the remaining binding was 93% (Mitotic checkpoint serine/threonine-protein kinase BUB1 (BUB1, Homo sapiens, UniProt O43683); binding; competition with immobilised ligand; 1 µM).
